In ChEMBL document CHEMBL5055647, “Identification and Biological Activity of NFAT-133 Congeners from Streptomyces pactum” (J Nat Prod, 2021) one finds Activity and inhibition data, which are given here for four molecules.

Data set [1] relates to NCI-H460. Kind of data set: Cytotoxicity against human NCI-H460 cells up to 50 uM by MTT assay. The data set is classed as functional, cell-based. A digest of the protocol: (§1)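 Cells kept in high-glucose DMEM with 10% heat-inactivated FBS, streptomycin, amphotericin B, 37 °C, 5% CO2; exponential-phase cells seeded ~1.0 × 10^4/well, grown 12 h, then exposed to serial dilutions of compound; medium-only controls. Viability by MTT, absorbance 490 nm.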

The subject of data set [2] is RAW264.7. Description: Cytotoxicity against mouse RAW264.7 cells up to 50 uM by MTT assay. The data set is classed as cell-based. The note with it: raw264.7, 50 µM. A digest of the protocol: as §1
The subject of data set [3] is Bacillus subtilis. Kind of data set: Antibacterial activity against Bacillus subtilis ATCC 6051 by Whatman paper based disk diffusion assay. The data set is classed as functional, organism-based. In a few lines:
(§2)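 Test strains grown overnight in LB at 30 °C, 200 rpm; 100 μL culture mixed into 10 mL warm 0.7% LB soft agar and plated. Paper disks loaded with 10 μL of 10 mM compound solution, plates incubated at 37 °C; activity judged by presence and diameter of inhibition zone. Ampicillin (2 mg/mL) positive control.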

In data set [4] the test system is HeLa. Description: Cytotoxicity against human HeLa cells up to 50 uM by MTT assay. The data set is classed as functional, cell-based. In a few lines:
as §1

Data set [5] deals with Pseudomonas aeruginosa. Kind of data set: Antibacterial activity against Pseudomonas aeruginosa ATCC 9721 by Whatman paper based disk diffusion assay. It is filed as functional, organism-based. In a few lines: as §2
The test system of data set [6] is Staphylococcus aureus. Description: Antibacterial activity against Staphylococcus aureus ATCC 12600 by Whatman paper based disk diffusion assay. The data set is classed as functional, organism-based. A digest of the protocol:
as §2

Data set [7] deals with RAW264.7. Kind of data set: Inhibition of LPS-induced NO production in mouse RAW264.7 cells preincubated for 1 hr followed by LPS stimulation measured after 24 hrs by Griess reagent based assay. It is filed as functional, cell-based. The conditions noted are these: time 25.0 hrs. A digest of the protocol:
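Murine macrophages seeded ~1 × 10^4/well, grown 12 h, pretreated with compound 1 h, then LPS 25 ng/mL added for 24 h. Supernatant nitrite measured by Griess reagent (1:1, 37 °C, 15 min, dark), absorbance 520 nm, quantified against 0–100 μM sodium nitrite standards; mean ± SD of independent experiments, t-test, p < 0.05.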

Data set [8] concerns Escherichia coli. Description: Antibacterial activity against Escherichia coli ATCC 11775 by Whatman paper based disk diffusion assay. The data set is classed as functional, organism-based. In a few lines:
as §2

For data set [9], the system named is MCF7. Kind of data set: Cytotoxicity against human MCF7 cells up to 50 uM by MTT assay. It is filed as functional, cell-based. A digest of the protocol: as §1

Each structure is given as a SMILES string. Active and inactive are the calls of the source. No cut-off for these calls is given here.

Regarding `CC(=O)[C@@H](C)[C@@H]1O[C@H](CCO)c2cc(C)ccc2[C@@H]1C`, the result in data set [1], in data set [3], in [4], in [5], in data set [6] and in [8] was inactive. Besides, the result in [9] was inactive. Besides, the Activity result in [2] was “Non-Toxic”. Further, in [7], the inhibition entry was “Dose-dependent effect”.
`CC(=O)[C@@H](C)[C@@H]1O[C@@H](CCO)c2cc(C)ccc2[C@@H]1C`: the result in data set [1], in data set [3], in data set [4], in data set [5], in data set [6] and in [8] was inactive. In addition, the outcome in [9] was inactive. The Activity result in data set [2] is “Non-Toxic”. The inhibition entry in [7] is “Dose-dependent effect”.
As for `C=C[C@H](O)c1cc(C)ccc1[C@H](C)[C@@H](O)[C@H](C)C(C)=O`, the outcome in data set [1], in [3], in [4], in data set [5], in data set [6] and in [8] was inactive. In addition, the result in data set [9] was inactive. Moreover, the Activity result in [2] is reported as “Non-Toxic”. Moreover, the inhibition entry in [7] was “Dose-dependent effect”.
Regarding `CC(=O)[C@@H](C)[C@H](O)[C@@H](C)c1ccc(C)cc1/C=C/CO`, the result in data set [1], in [3], in [4], in [5], in data set [6] and in data set [8] was inactive. The result in [9] was inactive. In addition, in data set [2], the Activity result was “Non-Toxic”. Moreover, the inhibition entry in [7] was “Dose-dependent effect”.
